ChEMBL document CHEMBL3576819, “Design, synthesis, biological evaluation and molecular docking studies of phenylpropanoid derivatives as potent anti-hepatitis B virus agents” (Eur J Med Chem, 2015)

Columns and labels:
Hepatitis B virus [1] = experiment: Antiviral activity against Hepatitis B virus infected in human HepG2.2.15 cells assessed as inhibition of HBeAg secretion at 300 uM after 6 days by ELISA; format: functional; settings: HepG2 2.2.15, 144 h
How it was run: (§1)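 HepG2.2.15 cells (MEM, 10% FBS, 380 µg/ml G418) seeded at 1×10^5 cells/ml, held 24 h at 37 °C, then treated with various drug concentrations; medium with drug renewed every 3 d for up to 9 d. Culture medium sampled on days 3, 6 and 9, stored at -20 °C, and assayed for secreted antigen. Lamivudine as positive control; IC50 = 50% inhibition of secretion; means of at least two experiments.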

Hepatitis B virus [2] = experiment: Antiviral activity against Hepatitis B virus infected in human HepG2.2.15 cells assessed as inhibition of HBeAg secretion at 75 uM after 9 days by ELISA; format: functional; settings: HepG2 2.2.15, 216 h; how it was run: as §1
Hepatitis B virus [3] = experiment: Antiviral activity against Hepatitis B virus infected in human HepG2.2.15 cells assessed as inhibition of HBeAg secretion at 75 uM after 3 days by ELISA; format: functional; settings: HepG2 2.2.15, 72 h; how it was run: as §1
Hepatitis B virus [4] = experiment: Antiviral activity against Hepatitis B virus infected in human HepG2.2.15 cells assessed as inhibition of HBsAg secretion at 150 uM after 3 days by ELISA; format: functional; settings: HepG2 2.2.15, 72 h; how it was run: as §1
Hepatitis B virus [5] = experiment: Antiviral activity against Hepatitis B virus infected in human HepG2.2.15 cells assessed as cell survival at 75 uM after 9 days (reference value: 100%); format: functional; settings: HepG2 2.2.15, 216 h
How it was run: (§2)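 HepG2.2.15 cells (MEM, 10% FBS, 380 µg/ml G418, 37 °C, 5% CO2) seeded at 1×10^5 cells/ml, cultured 24 h, then exposed to various drug concentrations; drug-containing medium renewed every 3 d. OD read at 450 nm after 9 days; percent cell death calculated; CC50 = concentration killing 50% of cells. Means of at least two experiments.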

Hepatitis B virus [6] = experiment: Antiviral activity against Hepatitis B virus infected in human HepG2.2.15 cells assessed as cell survival at 150 uM after 9 days (reference value: 100%); format: functional; settings: HepG2 2.2.15, 216 h; how it was run: as §2
Hepatitis B virus [7] = experiment: Antiviral activity against Hepatitis B virus infected in human HepG2.2.15 cells assessed as cell survival at 37.5 uM after 9 days (reference value: 100%); format: functional; settings: HepG2 2.2.15, 216 h; how it was run: as §2
Hepatitis B virus [8] = experiment: Antiviral activity against Hepatitis B virus infected in human HepG2.2.15 cells assessed as inhibition of HBV DNA copies per uL at 150 uM after 9 days by real-time fluorescence quantitative PCR analysis; format: functional; settings: HepG2 2.2.15, 216 h
Hepatitis B virus [9] = experiment: Antiviral activity against Hepatitis B virus infected in human HepG2.2.15 cells assessed as inhibition of HBsAg secretion at 37.5 uM after 9 days by ELISA; format: functional; settings: HepG2 2.2.15, 216 h; how it was run: as §1
Hepatitis B virus [10] = experiment: Antiviral activity against Hepatitis B virus infected in human HepG2.2.15 cells assessed as inhibition of HBsAg secretion at 300 uM after 6 days by ELISA; format: functional; settings: HepG2 2.2.15, 144 h; how it was run: as §1
Hepatitis B virus [11] = experiment: Antiviral activity against Hepatitis B virus infected in human HepG2.2.15 cells assessed as inhibition of HBV DNA copies per uL at 75 uM after 9 days by real-time fluorescence quantitative PCR analysis; format: functional; settings: HepG2 2.2.15, 216 h
Hepatitis B virus [12] = experiment: Antiviral activity against Hepatitis B virus infected in human HepG2.2.15 cells assessed as inhibition of HBsAg secretion by ELISA; format: functional, organism-based; settings: HepG2 2.2.15; how it was run: as §1
Hepatitis B virus [13] = experiment: Antiviral activity against Hepatitis B virus infected in human HepG2.2.15 cells assessed as cell survival at 300 uM after 9 days (reference value: 100%); format: functional; settings: HepG2 2.2.15, 216 h; how it was run: as §2
Hepatitis B virus [14] = experiment: Antiviral activity against Hepatitis B virus infected in human HepG2.2.15 cells assessed as inhibition of HBsAg secretion at 75 uM after 9 days by ELISA; format: functional; settings: HepG2 2.2.15, 216 h; how it was run: as §1
Hepatitis B virus [15] = experiment: Antiviral activity against Hepatitis B virus infected in human HepG2.2.15 cells assessed as inhibition of HBsAg secretion at 150 uM after 9 days by ELISA; format: functional; settings: HepG2 2.2.15, 216 h; how it was run: as §1
Hepatitis B virus [16] = experiment: Antiviral activity against Hepatitis B virus infected in human HepG2.2.15 cells assessed as inhibition of HBV DNA copies per uL at 150 uM after 3 days by real-time fluorescence quantitative PCR analysis; format: functional; settings: HepG2 2.2.15, 72 h
[17] = Selectivity index, ratio of CC50 for human HepG2.2.15 cells to IC50 for Hepatitis B virus infected in human HepG2.2.15 cells assessed as inhibition of HBsAg secretion; format: functional
How it was run: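 Selectivity index computed as CC50/IC50, with CC50 from cell death of HepG2.2.15 cells after 9 days of treatment (OD 450 nm) and IC50 from 50% inhibition of HBeAg or HBsAg secretion in the same cells; medium with drug renewed every 3 d.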

Hepatitis B virus [18] = experiment: Antiviral activity against Hepatitis B virus infected in human HepG2.2.15 cells assessed as inhibition of HBV DNA copies per uL at 37.5 uM after 9 days by real-time fluorescence quantitative PCR analysis; format: functional; settings: HepG2 2.2.15, 216 h
Hepatitis B virus [19] = experiment: Antiviral activity against Hepatitis B virus infected in human HepG2.2.15 cells assessed as inhibition of HBeAg secretion at 37.5 uM after 3 days by ELISA; format: functional; settings: HepG2 2.2.15, 72 h; how it was run: as §1
Hepatitis B virus [20] = experiment: Antiviral activity against Hepatitis B virus infected in human HepG2.2.15 cells assessed as inhibition of HBeAg secretion at 37.5 uM after 6 days by ELISA; format: functional; settings: HepG2 2.2.15, 144 h; how it was run: as §1
Hepatitis B virus [21] = experiment: Antiviral activity against Hepatitis B virus infected in human HepG2.2.15 cells assessed as inhibition of HBV DNA copies per uL at 75 uM after 3 days by real-time fluorescence quantitative PCR analysis; format: functional; settings: HepG2 2.2.15, 72 h
Hepatitis B virus [22] = experiment: Antiviral activity against Hepatitis B virus infected in human HepG2.2.15 cells assessed as inhibition of HBV DNA copies per uL at 75 uM after 6 days by real-time fluorescence quantitative PCR analysis; format: functional; settings: HepG2 2.2.15, 144 h
Hepatitis B virus [23] = experiment: Antiviral activity against Hepatitis B virus infected in human HepG2.2.15 cells assessed as inhibition of HBsAg secretion at 150 uM after 6 days by ELISA; format: functional; settings: HepG2 2.2.15, 144 h; how it was run: as §1
Hepatitis B virus [24] = experiment: Antiviral activity against Hepatitis B virus infected in human HepG2.2.15 cells assessed as inhibition of HBV DNA replication by real-time fluorescence quantitative PCR analysis; format: functional, organism-based; settings: HepG2 2.2.15
Hepatitis B virus [25] = experiment: Antiviral activity against Hepatitis B virus infected in human HepG2.2.15 cells assessed as inhibition of HBsAg secretion at 300 uM after 9 days by ELISA; format: functional; settings: HepG2 2.2.15, 216 h; how it was run: as §1
Hepatitis B virus [26] = experiment: Antiviral activity against Hepatitis B virus infected in human HepG2.2.15 cells assessed as inhibition of HBsAg secretion at 300 uM after 3 days by ELISA; format: functional; settings: HepG2 2.2.15, 72 h; how it was run: as §1
Hepatitis B virus [27] = experiment: Antiviral activity against Hepatitis B virus infected in human HepG2.2.15 cells assessed as inhibition of HBV DNA copies per uL at 37.5 uM after 3 days by real-time fluorescence quantitative PCR analysis; format: functional; settings: HepG2 2.2.15, 72 h
Hepatitis B virus [28] = experiment: Antiviral activity against Hepatitis B virus infected in human HepG2.2.15 cells assessed as inhibition of HBeAg secretion at 75 uM after 6 days by ELISA; format: functional; settings: HepG2 2.2.15, 144 h; how it was run: as §1
Hepatitis B virus [29] = experiment: Antiviral activity against Hepatitis B virus infected in human HepG2.2.15 cells assessed as inhibition of HBeAg secretion at 300 uM after 3 days by ELISA; format: functional; settings: HepG2 2.2.15, 72 h; how it was run: as §1

Row | IC50 (Hepatitis B virus [12]) | SMILES | inhibition at 300 µM (Hepatitis B virus [1]) | inhibition at 75 µM (Hepatitis B virus [2]) | inhibition at 75 µM (Hepatitis B virus [3]) | inhibition at 150 µM (Hepatitis B virus [4]) | viability at 75 µM (Hepatitis B virus [5]) | viability at 150 µM (Hepatitis B virus [6]) | viability at 37.5 µM (Hepatitis B virus [7]) | inhibition at 150 µM (Hepatitis B virus [8]) | inhibition at 37.5 µM (Hepatitis B virus [9]) | inhibition at 300 µM (Hepatitis B virus [10]) | inhibition at 75 µM (Hepatitis B virus [11]) | viability at 300 µM (Hepatitis B virus [13]) | inhibition at 75 µM (Hepatitis B virus [14]) | inhibition at 150 µM (Hepatitis B virus [15]) | inhibition at 150 µM (Hepatitis B virus [16]) | Ratio CC50/IC50 [17] | inhibition at 37.5 µM (Hepatitis B virus [18]) | inhibition at 37.5 µM (Hepatitis B virus [19]) | inhibition at 37.5 µM (Hepatitis B virus [20]) | further results
1 | 14.2 µM | O=C(/C=C/c1ccc2c(c1)OCO2)O/N=C/c1ccccn1 | 85.1% | 89.8% | 47.5% | 63.8% | 72.9% | 53.8% | 79.3% | 72.2% | 70.7% | 88.7% | 68.7% | 35.1% | 78.4% | 86.9% | 45.8% | 17.85 | 58.4% | 31.7% | 66.5% | inhibition at 75 µM (Hepatitis B virus [21]): 36.9%; inhibition at 75 µM (Hepatitis B virus [22]): 47.6%; inhibition at 150 µM (Hepatitis B virus [23]): 80.5%; IC50 (Hepatitis B virus [24]): 23.4 µM; inhibition at 300 µM (Hepatitis B virus [25]): 93%; inhibition at 300 µM (Hepatitis B virus [26]): 75.8%; inhibition at 37.5 µM (Hepatitis B virus [27]): 30.4%; inhibition at 75 µM (Hepatitis B virus [28]): 74.8%; inhibition at 300 µM (Hepatitis B virus [29]): 63.5%
2 | 62.8 µM | COc1cc(/C=C/C(=O)O/N=C/c2ccccn2)cc2c1OCO2 | 75.4% | 57.3% | 27.3% | 41.2% | 94.2% | 82.8% | 101% | 54.5% | 30.4% | 76.6% | 47.3% | 67.2% | 65.8% | 70% | 34.9% | 10.27 | 36.7% | 17.8% | 22.7% | inhibition at 75 µM (Hepatitis B virus [21]): 28.6%; inhibition at 75 µM (Hepatitis B virus [22]): 39.2%; inhibition at 150 µM (Hepatitis B virus [23]): 59.6%; IC50 (Hepatitis B virus [24]): 95 µM; inhibition at 300 µM (Hepatitis B virus [25]): 81.3%; inhibition at 300 µM (Hepatitis B virus [26]): 58.5%; inhibition at 37.5 µM (Hepatitis B virus [27]): 21.6%; inhibition at 75 µM (Hepatitis B virus [28]): 42.3%; inhibition at 300 µM (Hepatitis B virus [29]): 54.2%
3 | 63.5 µM | COc1cc(/C=C/C(=O)O/N=C/c2ccco2)cc2c1OCO2 | 62% | 56.9% | 32.1% | 56.3% | 95.4% | 91.5% | 109% | 52% | 36.5% | 70.7% | 39.6% | 89.3% | 57.7% | 67.3% | 40.7% | 12.9 | 30.5% | 24.9% | 30.7% | inhibition at 75 µM (Hepatitis B virus [21]): 29.4%; inhibition at 75 µM (Hepatitis B virus [22]): 39.4%; inhibition at 150 µM (Hepatitis B virus [23]): 58.5%; IC50 (Hepatitis B virus [24]): 140 µM; inhibition at 300 µM (Hepatitis B virus [25]): 77.2%; inhibition at 300 µM (Hepatitis B virus [26]): 66.2%; inhibition at 37.5 µM (Hepatitis B virus [27]): 19.8%; inhibition at 75 µM (Hepatitis B virus [28]): 37.8%; inhibition at 300 µM (Hepatitis B virus [29]): 59.8%
4 | 235 µM | Nc1ccn([C@@H]2CS[C@H](CO)O2)c(=O)n1 [LAMIVUDINE] | 39.9% | 34.2% | 15.1% | 28.6% | 95.9% | 82.4% | 118% | 81.6% | 25.2% | 43.6% | 76.7% | 75.2% | 33.1% | 55.9% | 46.6% | 2.42 | 69.4% | 10.1% | 12.8% | inhibition at 75 µM (Hepatitis B virus [21]): 46%; inhibition at 75 µM (Hepatitis B virus [22]): 58.9%; inhibition at 150 µM (Hepatitis B virus [23]): 30.7%; IC50 (Hepatitis B virus [24]): 6.86 µM; inhibition at 300 µM (Hepatitis B virus [25]): 60.4%; inhibition at 300 µM (Hepatitis B virus [26]): 37.3%; inhibition at 37.5 µM (Hepatitis B virus [27]): 40%; inhibition at 75 µM (Hepatitis B virus [28]): 22.1%; inhibition at 300 µM (Hepatitis B virus [29]): 30.9%
